These results are taken from ChEMBL document CHEMBL1148389 (J Med Chem, 2004).

Values after ≈ are worked out from the molar mass of the structure shown. Values joined by “and” are separate entries in the source; they are usually repeats but may differ in a detail not shown here. Equal entries are not always repeated.

Data set [1] is described as follows: Ionisation constant for the compound. The class given is physicochemical. The essentials:
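pKa measured by UV–vis absorbance of the conjugate base in buffers from pH 6.8 to 10.8; DMSO stocks diluted to 0.4–0.5% DMSO. Fraction of A− plotted against pH to obtain pKa.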

The next data set relates to Escherichia coli. Nature of the data set: Minimum inhibitory concentration against Escherichia coli was determined. The class given is functional. In outline: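 Broth microdilution against E. coli BL21(DE3) pLysS in cation-adjusted Mueller–Hinton broth. Stocks in 1 M KOH, diluted via 50 mM Na2CO3 pH 8.5; final 0.01–64 μg/mL.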
In data set [2] the target is Enoyl-[acyl-carrier-protein] reductase [NADH] FabI (Escherichia coli) (UniProt P0AEK4). The data set is described as follows: In vitro inhibitory activity against wild-type enoyl-[acyl-carrier-protein] reductase (FabI) of Escherichia coli expressed as K1.
The target is the same in data set [3]. The data set is described as follows: In vitro inhibitory activity against wild-type enoyl-[acyl-carrier-protein] reductase (FabI) of Escherichia coli expressed as K2.

Chain of Enoyl-[acyl-carrier-protein] reductase [NADH] FabI (Escherichia coli) (P0AEK4 whole entry, looked up): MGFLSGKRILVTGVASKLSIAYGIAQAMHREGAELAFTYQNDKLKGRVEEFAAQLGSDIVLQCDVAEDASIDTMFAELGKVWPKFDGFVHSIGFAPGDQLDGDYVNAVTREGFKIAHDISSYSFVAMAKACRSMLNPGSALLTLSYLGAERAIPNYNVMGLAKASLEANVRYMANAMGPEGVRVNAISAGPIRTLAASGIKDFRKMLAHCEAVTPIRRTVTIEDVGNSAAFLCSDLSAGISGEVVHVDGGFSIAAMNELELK

Take `Oc1cc(Cl)ccc1Oc1ccc(Cl)cc1Cl` [TRICLOSAN]: the pKa in data set [1] amounted to 8.4; in data set [1] (read-out: pKa) it was 7.8. Also, the MIC against Escherichia coli came out at 0.3 µg/mL (≈ 1.04 µM).
The compound `Oc1ccccc1Cc1ccccc1O` gave a K1 in data set [2] of 53 µM. Besides, the K2 in data set [3] came to 30 µM. This compound also returned an MIC in the data set on Escherichia coli of more than 40 µg/mL.
Consider `Oc1ccccc1Oc1ccccc1`, for which the pKa in data set [1] (read-out: pKa) turned out to be 9.12. Besides, the K1 in data set [2] came out at 0.5 µM. In addition, the K2 in data set [3] worked out at 0.4 µM. Also, the MIC in the data set on Escherichia coli was 3.7 µg/mL (≈ 19.9 µM).
Turning to `Oc1cc(Cl)ccc1Oc1ccccc1`, in data set [1] (read-out: pKa), the pKa stood at 8.13. The K1 in data set [2] was determined as 1.1e-06 µM. The lowest concentration to inhibit growth in the data set with Escherichia coli (MIC) was 0.07 µg/mL (≈ 0.317 µM).
For the compound `Oc1cc(F)ccc1Oc1ccccc1`, the pKa in data set [1] (read-out: pKa) came out at 8.12. Further, in data set [3], the K2 was 0.042 µM and 0.24 µM. In addition, the MIC against Escherichia coli is 0.6 µg/mL (≈ 2.94 µM).
Turning to `Cc1ccc(Oc2ccccc2)c(O)c1`, the pKa in data set [1] (read-out: pKa) turned out to be 9.15. For the same compound, the K2 in data set [3] was 0.0072 µM and 0.0097 µM. Further, the MIC against Escherichia coli was 1 µg/mL (≈ 4.99 µM).

As usually defined, the pKa is the negative logarithm of the acid dissociation constant. Usually MIC stands for the least concentration at which growth counts as inhibited.
